From ChEMBL document CHEMBL1133383, “Synthesis and enzyme inhibitory activities of a series of lipidic diamine and aminoalcohol derivatives on cytosolic and secretory phospholipases A2” (Bioorg Med Chem Lett, 2000)

What was measured:
[1] = target: T1, Cytosolic phospholipase A2 (Mus musculus) (UniProt P47713); experiment: (§1) Effect on cytosolic Phospholipase A2 (PLA2) activity at a concentration of 100 uM
T1 sequence (whole entry): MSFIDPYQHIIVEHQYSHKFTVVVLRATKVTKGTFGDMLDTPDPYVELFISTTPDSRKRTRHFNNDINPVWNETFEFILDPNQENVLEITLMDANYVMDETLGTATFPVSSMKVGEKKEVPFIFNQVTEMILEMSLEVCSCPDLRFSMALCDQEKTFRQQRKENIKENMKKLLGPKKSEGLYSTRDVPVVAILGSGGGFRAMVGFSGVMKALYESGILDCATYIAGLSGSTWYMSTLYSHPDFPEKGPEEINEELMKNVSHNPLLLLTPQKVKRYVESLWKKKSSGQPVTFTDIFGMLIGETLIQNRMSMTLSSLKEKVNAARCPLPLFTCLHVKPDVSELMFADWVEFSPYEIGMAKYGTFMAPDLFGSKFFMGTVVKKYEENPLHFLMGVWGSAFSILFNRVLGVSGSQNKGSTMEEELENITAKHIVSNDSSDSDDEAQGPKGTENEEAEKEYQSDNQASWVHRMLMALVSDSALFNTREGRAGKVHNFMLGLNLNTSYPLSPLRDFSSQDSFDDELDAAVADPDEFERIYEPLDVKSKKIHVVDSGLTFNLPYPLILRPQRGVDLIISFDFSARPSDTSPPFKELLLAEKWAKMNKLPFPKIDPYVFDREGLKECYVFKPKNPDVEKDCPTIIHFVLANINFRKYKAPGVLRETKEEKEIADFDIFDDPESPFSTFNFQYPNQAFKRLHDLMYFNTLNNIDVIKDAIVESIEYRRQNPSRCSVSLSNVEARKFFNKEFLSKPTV
In short: (§2)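 Group IV cytosolic PLA2 from the RAW 264.7 macrophage line. Percent inhibition was measured at a single test concentration and reported as mean ± SEM (n=6). IC50 was determined only for compounds reaching 50% inhibition at that concentration.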

[2] = target: T2, Cytosolic phospholipase A2 (Mus musculus, UniProt P47713); experiment: as §1; in short: as §2
T2 sequence (P47713 whole entry): T1 sequence (whole entry)

[3] = target: T3, Phospholipase A2, membrane associated (Homo sapiens, UniProt P14555); experiment: (§3) Inhibition of secretory PLA2 activity in human recombinant synovial enzyme using [3H]oleate labelled membranes at a concentration of 10 uM
T3 sequence (P14555 whole entry): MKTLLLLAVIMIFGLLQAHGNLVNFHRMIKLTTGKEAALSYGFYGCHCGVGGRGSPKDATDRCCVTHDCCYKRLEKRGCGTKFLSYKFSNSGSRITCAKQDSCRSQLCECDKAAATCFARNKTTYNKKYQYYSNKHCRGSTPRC
In short: (§4)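 Secretory PLA2 activity was measured using autoclaved [3H]oleate-labelled membranes as substrate. The enzyme was either group II human recombinant synovial PLA2 or group I porcine pancreatic PLA2. Percent inhibition at a single concentration is reported as mean ± SEM (n=6), with significance marked at P<0.05 and P<0.01.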

[4] = target: Phospholipase A2 (Homo sapiens) (UniProt P04054); settings: Apis mellifera; 10 uM
[5] = target: T4, Phospholipase A2, membrane associated (Homo sapiens) (UniProt P14555); experiment: as §3; in short: as §4
T4 sequence (whole entry): T3 sequence (P14555 whole entry)

[6] = target: Phospholipase A2 (Homo sapiens) (UniProt P04054); settings: Naja naja; 10 uM

Chain of Phospholipase A2 (Homo sapiens) (P04054 23-148 limits assumed): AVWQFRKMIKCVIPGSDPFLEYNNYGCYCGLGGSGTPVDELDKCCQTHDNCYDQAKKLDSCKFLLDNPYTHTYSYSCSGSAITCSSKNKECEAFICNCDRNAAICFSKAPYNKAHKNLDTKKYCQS

## CCCCCCCCCCCCCCC(N)CNC(=O)CCCC(=O)O (centres undefined)
[1]
  I: 0%

## CCCCCCCCCCCCCCC(N)CN(CC(=O)OCC)CC(=O)OCC (centres undefined)
[1]
  I: 43.9%

## CCCCCCCCCCCCCCC(CNCC(=O)OCC)NC(=O)OC(C)(C)C (centres undefined)
[1]
  I: 0%

## CCCCCCCCCCCCCCC(COCc1ccccc1)NC(=O)/C=C/C(=O)O (centres undefined)
[2]
  IC50: 69.5 µM
[1]
  I: 60.7%

## CCCCCCCCCCCCCCC(CO)NCC(=O)O (centres undefined)
[1]
  I: 25%

## CCCCCCCCCCCCCCCC(=O)C(F)(F)F
[2]
  IC50: 11.7 µM
[1]
  I: 67.7%

## CCCCCCCCCCCCCCC(=O)NC(CCCCCCCCCCCCCC)COC(=O)CCCCCC (centres undefined)
[1]
  I: 0.5%

## CCCCCCCCCCCCCCC(CO)NCC (centres undefined)
[3]
  IC50: 3.7 µM
[4]
  I: 63.5%
[5]
  I: 80%
[6]
  I: 62.6%
[1]
  I: 25.2%

## CCCCCCCCCCCCCCC(=O)NC(CCCCCCCCCCCCCC)COC(=O)CCCCCCCCCCCCCC (centres undefined)
[1]
  I: 5.1%

## CCCCCCCCCCCCCCC(COCc1ccccc1)NCC (centres undefined)
[1]
  I: 0%

## CCCCCCCCCCCCCCC(COCc1ccccc1)NC(=O)CCC(=O)O (centres undefined)
[2]
  IC50: 62.8 µM
[1]
  I: 72%

## CCCCCCCCCCCCCCC(COCc1ccccc1)N(CC)CC (centres undefined)
[1]
  I: 1.9%

## CCCCCCCCCCCCCCC(COCc1ccccc1)NC(=O)CCCC(=O)O (centres undefined)
[2]
  IC50: 10.5 µM
[1]
  I: 84.8%

## CCCCCCCCCCCCCCC(CO)NC(=O)CCCC(=O)O (centres undefined)
[1]
  I: 0%

## CCCCCCCCCCCCCCC(COC(=O)CCCCCC)NC(=O)CCCCCC (centres undefined)
[1]
  I: 2.3%

## CCCCCCCCCCCCCCC(N)CN(CC)CC (centres undefined)
[3]
  IC50: 5.6 µM
[4]
  I: 57.6%
[5]
  I: 82.7%
[2]
  IC50: 11.9 µM
[6]
  I: 51.5%
[1]
  I: 90.6%
